Calls of active or inactive are those of the source. The calls are words filed in the database; no cut-off is given here.
test system: Ishikawa; assay: Antiproliferative activity against human Ishikawa cells after 48 hrs by MTT assay; assay type: functional, cell-based; details: not given
How it was run: (§1)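 Cells grown in RPMI1640 with 10% FBS and penicillin/streptomycin at 37 °C, 5% CO2. Seeded at 1 × 10^5/mL, grown 24 h, then exposed to compound at 1 × 10^-4 to 1 × 10^-7 mol/L for 48 h. Controls received medium with 1% DMSO. MTT 4 h, formazan dissolved in DMSO, absorbance at 490 nm; IC50 derived.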

SMILES | IC50
COc1cc2c(cc1OC)[C@@H]1[C@@H](CC2)[C@@H]2CC[C@H](OC)[C@@]2(C)C[C@H]1OC(=O)c1ccc(NC(=O)CN2CCCC2)cc1 | 5.51 µM
C[C@]12C[C@@H](OC(=O)c3ccc(NC(=O)CN4CCCC4)cc3)[C@@H]3c4ccc(O)cc4CC[C@H]3[C@@H]1CC[C@@H]2O | 17.3 µM
COc1cc2c(cc1OC)[C@@H]1[C@@H](CC2)[C@@H]2CC[C@H](OC)[C@@]2(C)C[C@H]1OC(=O)c1ccc(NC(=O)CN2CCN(C)CC2)cc1 | 5.55 µM

test system: MCF7; assay: Cell cycle arrest in human MCF7 cells assessed as G0/G1 phase accumulation at 1 uM after 6 hrs by propidium iodide staining based flow cytometry (reference value: 42.62%); assay type: functional; details: not given
How it was run: (§2)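 MCF-7 cells plated at 3 × 10^5 per well and left overnight, then treated in serum-free medium with a DMSO reference control. Cells fixed in 70% ice-cold ethanol, washed in PBS, stained with propidium iodide at 4 °C. Flow cytometry gave percentages in G1, S and G2/M phases. Mean ± SEM of three independent experiments.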

SMILES | Activity
COc1cc2c(cc1OC)[C@@H]1[C@@H](CC2)[C@@H]2CC[C@H](OC)[C@@]2(C)C[C@H]1OC(=O)c1ccc(NC(=O)CN2CCN(C)CC2)cc1 | 25.95%

test system: MCF7; assay: Cell cycle arrest in human MCF7 cells assessed as G2/M phase accumulation after 6 hrs by propidium iodide staining based flow cytometry; assay type: functional; details: not given; how it was run: as §2

SMILES | Activity
COc1cc2c(cc1OC)[C@@H]1[C@@H](CC2)[C@@H]2CC[C@H](OC)[C@@]2(C)C[C@H]1OC(=O)c1ccc(NC(=O)CN2CCN(C)CC2)cc1 | Dose-dependent effect

test system: Chorioallantoic membrane; assay: In vivo antiangiogenic activity in chicken fertilized egg chorioallantoic membrane after 72 hrs; assay type: functional, organism-based; details: Gallus gallus
How it was run: (§3)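 Fertilized eggs incubated 7 days at 37 °C, 5% CO2, with saturated humidity. A ~1 cm2 shell window exposed the CAM. Compounds in DMSO were applied on sterile methyl cellulose filter papers placed on the CAM, with PBS as blank. Window taped shut, eggs incubated 72 h at 37 °C, 60% relative humidity.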

SMILES | Activity
COc1cc2c(cc1OC)[C@@H]1[C@@H](CC2)[C@@H]2CC[C@H](OC)[C@@]2(C)C[C@H]1OC(=O)c1ccc(NC(=O)CN2CCN(C)CC2)cc1 | Dose-dependent effect

test system: MCF7; assay: Effect on AIM2 mRNA expression in human MCF7 cells at 0.5 to 2 uM by RT-PCR method; assay type: functional, cell-based; details: not given
How it was run: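 AIM2 mRNA, an ER-independent reference transcript, measured in treated MCF-7 cells by real-time PCR. Normalized to GAPDH and quantified by the ΔΔCT method. Mean ± SD, n = 3.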

SMILES | Activity
COc1cc2c(cc1OC)[C@@H]1[C@@H](CC2)[C@@H]2CC[C@H](OC)[C@@]2(C)C[C@H]1OC(=O)c1ccc(NC(=O)CN2CCN(C)CC2)cc1 | inactive

test system: MCF7; assay: Cell cycle arrest in human MCF7 cells assessed as G0/G1 phase accumulation at 2 uM after 6 hrs by propidium iodide staining based flow cytometry (reference value: 42.62%); assay type: functional; details: not given; how it was run: as §2

SMILES | Activity
COc1cc2c(cc1OC)[C@@H]1[C@@H](CC2)[C@@H]2CC[C@H](OC)[C@@]2(C)C[C@H]1OC(=O)c1ccc(NC(=O)CN2CCN(C)CC2)cc1 | 17.78%

test system: PC-3; assay: Antiproliferative activity against human PC3 cells after 48 hrs by MTT assay; assay type: functional, cell-based; details: PC-3, 48 h; how it was run: as §1

SMILES | IC50
COc1cc2c(cc1OC)[C@@H]1[C@@H](CC2)[C@@H]2CC[C@H](OC)[C@@]2(C)C[C@H]1OC(=O)c1ccc(NC(=O)CN2CCCC2)cc1 | 3.74 µM
C[C@]12C[C@@H](OC(=O)c3ccc(NC(=O)CN4CCCC4)cc3)[C@@H]3c4ccc(O)cc4CC[C@H]3[C@@H]1CC[C@@H]2O | 39.1 µM
COc1cc2c(cc1OC)[C@@H]1[C@@H](CC2)[C@@H]2CC[C@H](OC)[C@@]2(C)C[C@H]1OC(=O)c1ccc(NC(=O)CN2CCN(C)CC2)cc1 | 4.29 µM

test system: MCF7; assay: Cell cycle arrest in human MCF7 cells assessed as G2/M phase accumulation at 1 uM after 6 hrs by propidium iodide staining based flow cytometry (reference value: 22.46%); assay type: functional; details: not given; how it was run: as §2

SMILES | Activity
COc1cc2c(cc1OC)[C@@H]1[C@@H](CC2)[C@@H]2CC[C@H](OC)[C@@]2(C)C[C@H]1OC(=O)c1ccc(NC(=O)CN2CCN(C)CC2)cc1 | 44.06%

test system: Chorioallantoic membrane; assay: In vivo antiangiogenic activity in chicken fertilized egg chorioallantoic membrane at 40 uM after 72 hrs; assay type: functional, organism-based; details: Gallus gallus; how it was run: as §3

SMILES | Activity
COc1cc2c(cc1OC)[C@@H]1[C@@H](CC2)[C@@H]2CC[C@H](OC)[C@@]2(C)C[C@H]1OC(=O)c1ccc(NC(=O)CN2CCN(C)CC2)cc1 | Active

test system: MCF7; assay: Antiproliferative activity against human MCF7 cells after 48 hrs by MTT assay; assay type: functional, cell-based; details: MCF7, 48 h; how it was run: as §1

SMILES | IC50
COc1cc2c(cc1OC)[C@@H]1[C@@H](CC2)[C@@H]2CC[C@H](OC)[C@@]2(C)C[C@H]1OC(=O)c1ccc(NC(=O)CN2CCCC2)cc1 | 15 µM
C[C@]12C[C@@H](OC(=O)c3ccc(NC(=O)CN4CCCC4)cc3)[C@@H]3c4ccc(O)cc4CC[C@H]3[C@@H]1CC[C@@H]2O | 34.7 µM
COc1cc2c(cc1OC)[C@@H]1[C@@H](CC2)[C@@H]2CC[C@H](OC)[C@@]2(C)C[C@H]1OC(=O)c1ccc(NC(=O)CN2CCN(C)CC2)cc1 | 4.33 µM

target: T1, Estrogen receptor (Homo sapiens) (UniProt P03372); assay: Inhibition of estrogen receptor in human MCF7 cells assessed as inhibition of estradiol-induced PgR mRNA expression by RT-PCR method relative to control; assay type: cell-based; details: not given
T1 sequence (whole entry): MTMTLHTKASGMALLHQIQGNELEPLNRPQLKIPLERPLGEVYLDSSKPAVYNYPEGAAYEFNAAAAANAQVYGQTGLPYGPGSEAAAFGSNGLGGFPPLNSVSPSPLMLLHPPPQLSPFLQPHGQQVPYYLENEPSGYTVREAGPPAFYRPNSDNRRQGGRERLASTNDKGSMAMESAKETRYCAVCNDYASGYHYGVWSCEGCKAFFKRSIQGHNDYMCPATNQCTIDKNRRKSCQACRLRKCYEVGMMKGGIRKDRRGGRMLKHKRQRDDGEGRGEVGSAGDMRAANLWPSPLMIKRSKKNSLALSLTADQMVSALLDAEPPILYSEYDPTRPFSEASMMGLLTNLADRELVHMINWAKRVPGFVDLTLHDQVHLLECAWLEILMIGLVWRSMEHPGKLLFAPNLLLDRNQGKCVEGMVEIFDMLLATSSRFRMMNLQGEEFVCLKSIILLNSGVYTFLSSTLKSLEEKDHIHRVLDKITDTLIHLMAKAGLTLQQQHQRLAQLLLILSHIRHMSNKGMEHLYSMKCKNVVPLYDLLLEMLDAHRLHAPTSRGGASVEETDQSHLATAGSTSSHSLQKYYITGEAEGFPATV
How it was run: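 MCF-7 cells stimulated with 10 nM E2 and co-treated with compound. PgR mRNA measured by real-time PCR, normalized to GAPDH and quantified by the ΔΔCT method. The 10 nM E2 level was set as 100%. Mean ± SD, n = 3.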

SMILES | inhibition
COc1cc2c(cc1OC)[C@@H]1[C@@H](CC2)[C@@H]2CC[C@H](OC)[C@@]2(C)C[C@H]1OC(=O)c1ccc(NC(=O)CN2CCN(C)CC2)cc1 | Dose-dependent effect

test system: MCF7; assay: Cell cycle arrest in human MCF7 cells assessed as S phase accumulation at 2 uM after 6 hrs by propidium iodide staining based flow cytometry (reference value: 33.14%); assay type: functional; details: not given; how it was run: as §2

SMILES | Activity
COc1cc2c(cc1OC)[C@@H]1[C@@H](CC2)[C@@H]2CC[C@H](OC)[C@@]2(C)C[C@H]1OC(=O)c1ccc(NC(=O)CN2CCN(C)CC2)cc1 | 33.77%

test system: HepG2; assay: Antiproliferative activity against human HepG2 cells after 48 hrs by MTT assay; assay type: functional, cell-based; details: HepG2, 48 h; how it was run: as §1

SMILES | IC50
COc1cc2c(cc1OC)[C@@H]1[C@@H](CC2)[C@@H]2CC[C@H](OC)[C@@]2(C)C[C@H]1OC(=O)c1ccc(NC(=O)CN2CCCC2)cc1 | 3.05 µM
C[C@]12C[C@@H](OC(=O)c3ccc(NC(=O)CN4CCCC4)cc3)[C@@H]3c4ccc(O)cc4CC[C@H]3[C@@H]1CC[C@@H]2O | 21.1 µM
COc1cc2c(cc1OC)[C@@H]1[C@@H](CC2)[C@@H]2CC[C@H](OC)[C@@]2(C)C[C@H]1OC(=O)c1ccc(NC(=O)CN2CCN(C)CC2)cc1 | 5.22 µM

test system: HUVEC; assay: Antiproliferative activity against HUVEC after 48 hrs by MTT assay; assay type: functional, cell-based; details: Homo sapiens; how it was run: as §1

SMILES | IC50
COc1cc2c(cc1OC)[C@@H]1[C@@H](CC2)[C@@H]2CC[C@H](OC)[C@@]2(C)C[C@H]1OC(=O)c1ccc(NC(=O)CN2CCCC2)cc1 | 2.63 µM
C[C@]12C[C@@H](OC(=O)c3ccc(NC(=O)CN4CCCC4)cc3)[C@@H]3c4ccc(O)cc4CC[C@H]3[C@@H]1CC[C@@H]2O | 36.1 µM
COc1cc2c(cc1OC)[C@@H]1[C@@H](CC2)[C@@H]2CC[C@H](OC)[C@@]2(C)C[C@H]1OC(=O)c1ccc(NC(=O)CN2CCN(C)CC2)cc1 | 4.85 µM

test system: MCF7; assay: Cell cycle arrest in human MCF7 cells assessed as S phase accumulation at 1 uM after 6 hrs by propidium iodide staining based flow cytometry (reference value: 33.14%); assay type: functional; details: not given; how it was run: as §2

SMILES | Activity
COc1cc2c(cc1OC)[C@@H]1[C@@H](CC2)[C@@H]2CC[C@H](OC)[C@@]2(C)C[C@H]1OC(=O)c1ccc(NC(=O)CN2CCN(C)CC2)cc1 | 31.14%

test system: Ishikawa; assay: Antiproliferative activity against human Ishikawa cells assessed as suppression of proliferation at 10 uM after 48 hrs by MTT assay relative to control; assay type: functional; details: not given

SMILES | Activity
COc1cc2c(cc1OC)[C@@H]1[C@@H](CC2)[C@@H]2CC[C@H](OC)[C@@]2(C)C[C@H]1OC(=O)c1ccc(NC(=O)CN2CCCC2)cc1 | Active
C[C@]12C[C@@H](OC(=O)c3ccc(NC(=O)CN4CCCC4)cc3)[C@@H]3c4ccc(O)cc4CC[C@H]3[C@@H]1CC[C@@H]2O | Active
COc1cc2c(cc1OC)[C@@H]1[C@@H](CC2)[C@@H]2CC[C@H](OC)[C@@]2(C)C[C@H]1OC(=O)c1ccc(NC(=O)CN2CCN(C)CC2)cc1 | Active

test system: MCF7; assay: Cell cycle arrest in human MCF7 cells assessed as G2/M phase accumulation at 2 uM after 6 hrs by propidium iodide staining based flow cytometry (reference value: 22.46%); assay type: functional; details: not given; how it was run: as §2

SMILES | Activity
COc1cc2c(cc1OC)[C@@H]1[C@@H](CC2)[C@@H]2CC[C@H](OC)[C@@]2(C)C[C@H]1OC(=O)c1ccc(NC(=O)CN2CCN(C)CC2)cc1 | 49.19%

Source: ChEMBL document CHEMBL4130384, “Design, synthesis and biological evaluation of novel 2-methoxyestradiol analogs as dual selective estrogen receptor modulators (SERMs) and antiangiogenic agents” (Eur J Med Chem, 2017)
